From ChEMBL document CHEMBL4270544, “Design, synthesis and biological evaluation of a novel tubulin inhibitor 7a3 targeting the colchicine binding site” (Eur J Med Chem, 2018)
Calls of active or inactive are those of the source. The rule behind the calls is not given here.

Key:
SK-OV-3 [1] = test: Antiproliferative activity against human SKOV3 cells after 72 hrs by CCK8 assay; format: functional, cell-based; settings: SK-OV-3, 72 h
Method in brief: (§1)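 CCK-8 proliferation assay with CA-4 as positive control. IC50 is the concentration giving 50% inhibition of proliferation. Mean ± SEM from three independent experiments.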

MDA-MB-231 = test: Antiproliferative activity against human MDA-MB-231 cells after 72 hrs by CCK8 assay; format: functional, cell-based; settings: MDA-MB-231, 72 h; method in brief: as §1
HeLa = test: Antiproliferative activity against human HeLa cells after 72 hrs by CCK8 assay; format: functional, cell-based; method in brief: as §1
CT26 = test: Antiproliferative activity against mouse CT26 cells after 72 hrs by CCK8 assay; format: functional, cell-based; settings: CT26, 72 h; method in brief: as §1
A549 = test: Antiproliferative activity against human A549 cells after 72 hrs by CCK8 assay; format: functional, cell-based; settings: A549, 72 h; method in brief: as §1
MCF7 = test: Antiproliferative activity against human MCF7 cells after 72 hrs by CCK8 assay; format: functional, cell-based; settings: MCF7, 72 h; method in brief: as §1
SK-OV-3 [2] = test: Antimigratory activity against human SKOV3 cells assessed as number of migrated cells at 50 nM after 24 hrs by crystal violet staining based transwell migration assay (reference value: 49.3 to 50.7); format: functional
SK-OV-3 [3] = test: Antimigratory activity against human SKOV3 cells assessed as number of migrated cells at 100 nM after 24 hrs by crystal violet staining based transwell migration assay (reference value: 49.3 to 50.7); format: functional
SK-OV-3 [4] = test: Antimigratory activity against human SKOV3 cells assessed as number of migrated cells at 25 nM after 24 hrs by crystal violet staining based transwell migration assay (reference value: 49.3 to 50.7); format: functional
Bos taurus = species on record: Bos taurus; test: Inhibition of bovine MAP-rich tubulin polymerization at 10 uM measured every 1 min for 30 mins relative to control
Method in brief: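 Purified tubulin polymerization followed at 37 °C by absorbance at 340 nm, read every 1 min for 30 min. Test concentrations 2.5, 10 and 40 µM. CA-4 at 10 µM served as positive control and DMSO (1%, v/v) as vehicle. Polymerization is expressed relative to the vehicle group.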

SK-OV-3 [5] = test: Antimigratory activity against human SKOV3 cells assessed as wound closure at 160 nM after 24 hrs by microscopy based scratch wound assay (reference value: 79.5 +/- 2.8%); format: functional
SK-OV-3 [6] = test: Antimigratory activity against human SKOV3 cells assessed as wound closure at 80 nM after 24 hrs by microscopy based scratch wound assay (reference value: 79.5 +/- 2.8%); format: functional

CCOc1ccc(-c2c(-c3cc(OC)c(OC)c(OC)c3)nn(-c3ccc(OC)cc3)c2N)cc1
IC50 (SK-OV-3 [1]): 1210 nM
IC50 (MDA-MB-231): 2010 nM

COc1cc(-c2nn(C)cc2-c2ccc(SC)cc2)cc(OC)c1OC
IC50 (SK-OV-3 [1]): 155 nM
IC50 (MDA-MB-231): 307 nM

COc1cc(-c2nn(-c3ccc(F)cc3)c(N)c2-c2ccc(SC)cc2)cc(OC)c1OC
IC50 (SK-OV-3 [1]): 7370 nM
IC50 (MDA-MB-231): 22900 nM

COc1cc(-c2nn(C(C)(C)C)c(N)c2-c2ccc(SC)cc2)cc(OC)c1OC
IC50 (SK-OV-3 [1]): 24200 nM
IC50 (MDA-MB-231): 20800 nM

COc1ccc(-c2c(-c3cc(OC)c(OC)c(OC)c3)nn(C(C)(C)C)c2N)cc1F
IC50 (SK-OV-3 [1]): 16900 nM
IC50 (MDA-MB-231): 29500 nM

COc1ccc(-n2nc(-c3cc(OC)c(OC)c(OC)c3)c(-c3ccc(OC)c(F)c3)c2N)cc1
IC50 (SK-OV-3 [1]): 14700 nM
IC50 (MDA-MB-231): 18400 nM

COc1ccc(-c2c(-c3cc(OC)c(OC)c(OC)c3)nn(-c3ccc(F)cc3)c2N)cc1
IC50 (SK-OV-3 [1]): 28900 nM
IC50 (MDA-MB-231): 33700 nM

COc1ccc(-c2cnn(C)c2-c2cc(OC)c(OC)c(OC)c2)cc1
IC50 (SK-OV-3 [1]): 69 nM
IC50 (MDA-MB-231): 74 nM

COc1ccc(-c2cn(C)nc2-c2cc(OC)c(OC)c(OC)c2)cc1
IC50 (SK-OV-3 [1]): 89 nM
IC50 (MDA-MB-231): 166 nM

CCOc1ccc(-c2c(-c3cc(OC)c(OC)c(OC)c3)nn(C(C)(C)C)c2N)cc1
IC50 (SK-OV-3 [1]): 1120 nM
IC50 (MDA-MB-231): 2570 nM

COc1ccc(-c2cnn(C)c2-c2cc(OC)c(OC)c(OC)c2)cc1F
IC50 (HeLa): 112 nM
IC50 (CT26): 151 nM
IC50 (SK-OV-3 [1]): 66 nM
IC50 (MDA-MB-231): 57 nM
IC50 (A549): 187 nM
IC50 (MCF7): 113 nM

COc1ccc(-n2nc(-c3cc(OC)c(OC)c(OC)c3)c(-c3ccc(SC)cc3)c2N)cc1
IC50 (SK-OV-3 [1]): 14000 nM
IC50 (MDA-MB-231): 7050 nM

COc1cc(-c2c(-c3ccc(SC)cc3)cnn2C)cc(OC)c1OC
IC50 (SK-OV-3 [1]): 52 nM
IC50 (MDA-MB-231): 41 nM

COc1ccc(-c2c(-c3cc(OC)c(OC)c(OC)c3)nn(C)c2N)cc1
IC50 (SK-OV-3 [1]): 16300 nM
IC50 (MDA-MB-231): 31100 nM

COc1ccc(-c2c(-c3cc(OC)c(OC)c(OC)c3)nn(C)c2N)cc1F
IC50 (SK-OV-3 [1]): 31800 nM
IC50 (MDA-MB-231): 36400 nM

CCOc1ccc(-c2c(-c3cc(OC)c(OC)c(OC)c3)nn(C)c2N)cc1
IC50 (SK-OV-3 [1]): 338 nM
IC50 (MDA-MB-231): 490 nM

COc1ccc(-c2cn(C)nc2-c2cc(OC)c(OC)c(OC)c2)cc1F
IC50 (HeLa): 28.8 nM
IC50 (CT26): 58.7 nM
IC50 (SK-OV-3 [1]): 55 nM
IC50 (MDA-MB-231): 41 nM
IC50 (A549): 141 nM
IC50 (MCF7): 37.2 nM

COc1ccc(/C=C\c2cc(OC)c(OC)c(OC)c2)cc1O [COMBRETASTATIN A4]
IC50 (HeLa): 14.2 nM
Activity (SK-OV-3 [2]): 20.7
IC50 (CT26): 45.1 nM
IC50 (SK-OV-3 [1]): 5.9 nM
Activity (SK-OV-3 [3]): 18.3
Activity (SK-OV-3 [4]): 26.3
IC50 (MDA-MB-231): 4.5 nM
IC50 (A549): 94.3 nM
inhibition (Bos taurus): Active
IC50 (MCF7): 39.1 nM
Activity (SK-OV-3 [5]): 29.2%
Activity (SK-OV-3 [6]): 41.9%

COc1ccc(-c2c(-c3cc(OC)c(OC)c(OC)c3)nn(C(C)(C)C)c2N)cc1
IC50 (SK-OV-3 [1]): 40300 nM
IC50 (MDA-MB-231): 31300 nM

COc1cc(-c2nn(C)c(N)c2-c2ccc(SC)cc2)cc(OC)c1OC
IC50 (SK-OV-3 [1]): 438 nM
IC50 (MDA-MB-231): 748 nM

CCOc1ccc(-c2c(-c3cc(OC)c(OC)c(OC)c3)nn(-c3ccc(F)cc3)c2N)cc1
IC50 (SK-OV-3 [1]): 2830 nM
IC50 (MDA-MB-231): 1660 nM

COc1ccc(-c2c(-c3cc(OC)c(OC)c(OC)c3)nn(-c3ccc(OC)cc3)c2N)cc1
IC50 (SK-OV-3 [1]): 19000 nM
IC50 (MDA-MB-231): 15900 nM

CCOc1ccc(-c2cnn(C)c2-c2cc(OC)c(OC)c(OC)c2)cc1
IC50 (HeLa): 93.1 nM
IC50 (CT26): 165 nM
IC50 (SK-OV-3 [1]): 43 nM
IC50 (MDA-MB-231): 72 nM
IC50 (A549): 99 nM
IC50 (MCF7): 39.9 nM

COc1ccc(-c2c(-c3cc(OC)c(OC)c(OC)c3)nn(-c3ccc(F)cc3)c2N)cc1F
IC50 (SK-OV-3 [1]): 33200 nM
IC50 (MDA-MB-231): 24600 nM
